In ChEMBL document CHEMBL4725488, “Dual-Stage Picolinic Acid-Derived Inhibitors of Toxoplasma gondii” (ACS Med Chem Lett, 2020):
In brackets after ≈: the same amount, converted by molar mass. Activity calls are given as the source filed them. The calls are words filed in the database; no cut-off is given here.

Tests used:
Toxoplasma gondii [1] = assay: Antiparasitic activity against Toxoplasma gondii ME49 tachyzoites infected in human HFF-1 cells assessed as inhibition of parasitic growth preincubated for 48 hrs followed by [5,6-3H]uracil addition and measured after 24 hrs by liquid scintillation counting analysis; assay type: functional, organism-based
In short: (§1)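 HFF host cells harbouring tachyzoites, or bradyzoites differentiated in vitro by base-mediated maturation, were exposed to compounds in dose–response format. EC50 was the concentration inhibiting 50% of parasites. Tested at least in triplicate (n ≥ 3) unless noted, some in duplicate (n = 2).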

Toxoplasma gondii [2] = assay: Antiparasitic activity against Toxoplasma gondii ME49 bradyzoite infected in human HFF-1 cells assessed as inhibition of parasitic growth preincubated for 48 hrs followed by [5,6-3H]uracil addition and measured after 24 hrs by liquid scintillation counting analysis; assay type: functional, organism-based; in short: as §1
[3] = (§2) Cytotoxicity against HFF cells assessed as reduction in cell viability incubated for 72 hrs by Cell titer assay; assay type: cell-based; conditions: human, HFF cells
In short: (§3)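 Uninfected HFF cells exposed to compounds for 72 h. CC50 is the concentration that cuts cell viability by 50%. At least triplicate (n ≥ 3) unless noted, some in duplicate.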

[4] = Selectivity index, ratio of CC50 for human HFF cells to EC50 for Toxoplasma gondii ME49 tachyzoites infected in human HFF cells; assay type: toxicity, cell-based
In short: (§4)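 Selectivity index computed as CC50 in uninfected HFF cells (72 h exposure) divided by EC50 for the bradyzoite or tachyzoite growth assay run in the same HFF line.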

[5] = Lipophilicity log D of compound at pH 7.4; assay type: physicochemical; conditions: buffer
In short: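 LogD at pH 7.4, determined experimentally.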

[6] = Kinetic aqueous solubility of the compound in pH 7.4; assay type: physicochemical; conditions: buffer, read-out: Kinetic_solubility
In short: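 Kinetic aqueous solubility measured at pH 7.4.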

[7] = Stability in CD-1 mouse liver microsomes assessed as parent compound remaining measured after 60 mins by LC-MS method; assay type: ADME, Microsome; conditions: for remaining at 1 h: CD-1, mouse, liver microsomes, read-out: Stabilty; for Stabilty: mouse, microsomes, 1 h
In short: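 Mouse microsomes, reported as percent parent compound remaining after 1 h.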

[8] = Stability in CD-1 mouse plasma assessed as parent compound remaining measured after 60 mins by LC-MS/MS method; assay type: ADME, cell-free; conditions: for remaining at 1 h: CD-1, mouse, read-out: Stabilty
In short: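 Mouse plasma, reported as percent parent compound remaining after 1 h.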

[9] = Permeability of compound by PAMPA-BBB assay; assay type: ADME; conditions: read-out: permeability
In short: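 Blood–brain barrier PAMPA, with permeability reported as Pe (10–6 cm/s).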

[10] = Selectivity index, ratio of CC50 for human HFF cells to EC50 for Toxoplasma gondii ME49 bradyzoite infected in human HFF cells; assay type: toxicity, cell-based; in short: as §4
[11] = target: T1, Hexokinase (Toxoplasma gondii) (UniProt Q969A8); assay: Inhibition of hexokinase in Toxoplasma gondii ME49 infected human HFF cells assessed as 13C6-glucose-6-phosphate treated at 6 x EC50 4 hrs postinfection for 5 hrs media changed with [13C6]-glucose; assay type: cell-based
T1 sequence (whole entry): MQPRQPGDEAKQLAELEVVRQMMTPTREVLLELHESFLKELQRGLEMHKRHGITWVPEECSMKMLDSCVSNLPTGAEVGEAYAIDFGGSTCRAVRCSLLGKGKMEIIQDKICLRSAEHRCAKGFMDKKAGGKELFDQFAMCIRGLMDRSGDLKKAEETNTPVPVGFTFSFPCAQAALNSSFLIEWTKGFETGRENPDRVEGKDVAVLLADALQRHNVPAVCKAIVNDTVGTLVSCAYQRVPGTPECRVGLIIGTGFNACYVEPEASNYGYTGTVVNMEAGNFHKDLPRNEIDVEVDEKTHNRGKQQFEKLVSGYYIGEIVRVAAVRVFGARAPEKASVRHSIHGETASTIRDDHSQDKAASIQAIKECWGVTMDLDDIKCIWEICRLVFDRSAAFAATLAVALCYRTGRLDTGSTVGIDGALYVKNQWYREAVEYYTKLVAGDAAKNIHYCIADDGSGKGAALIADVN
In short: (§5)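 Infected HFF cells were treated 4 h postinfection with DMSO or compound (2 or 6 × EC50). After 5 h the medium was switched to glucose-free RPMI with 13C6-glucose and labelled for 10 min. Samples were rapidly quenched, processed and analysed by broad-spectrum mass spectrometry for 13C6-glucose-6-phosphate (hexokinase product) against DMSO.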

[12] = target: T1, Hexokinase (Toxoplasma gondii); assay: Inhibition of hexokinase in Toxoplasma gondii ME49 infected human HFF cells assessed as 13C6-glucose-6-phosphate treated at 2 x EC50 4 hrs postinfection for 5 hrs media changed with [13C6]-glucose; assay type: cell-based; in short: as §5
Toxoplasma gondii [13] = assay: Ex vivo inhibition of Toxoplasma gondii ME49 bradyzoite isolated from 30 days post infection brain of C57BL/6J mouse transferred to human HFF cells after 3 days using anti-BAG1 by fluorescence assay; assay type: functional; conditions: time 72.0 hrs
In short: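 Bradyzoites were harvested from brains of four infected mice 30+ days after infection, purified and transferred to HFF cells. Compound was added at 1, 3 or 6 × EC50 and incubated 3 days against a DMSO control. Monolayers were fixed, labelled with anti-BAG1 antibody against a bradyzoite-specific antigen, and imaged by fluorescence.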

HFF = assay: as §2; assay type: cell-based; conditions: human, hff, 72 h; in short: as §3
[14] = Protein binding in male Balb/c mouse at 15 mg/kg, ip; assay type: ADME, organism-based; conditions: plasma, read-out: PB (converted)
[15] = Ratio of AUC in brain to plasma in male Balb/c mouse at 15 mg/kg, ip; assay type: ADME, organism-based; conditions: read-out: BPR
In short: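 Male BALB/c mice given a single 15 mg/kg ip injection as a clear solution of the sodium salt. Plasma sampled at 30 min and 2 h after dosing, brain at 2 h. Terminal mean AUC to 2 h determined for plasma (ng/mL) and brain (ng/g). Brain-to-plasma ratio taken from these AUCs.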

[16] = Concentration at 2 hrs in male Balb/c mouse brain at 15 mg/kg, ip; conditions: in vivo
[17] = Plasma concentration at 2 hrs in male Balb/c mouse plasma at 15 mg/kg, ip; conditions: in vivo
[18] = HFF cells, read-out: Selectivity ratio

| Structure (SMILES) | EC50 (Toxoplasma gondii [1]; Toxoplasma gondii, ME49, HFF-1) [µM] | EC50 (Toxoplasma gondii [2]; Toxoplasma gondii, ME49, HFF-1) [µM] | CC50 at 72 h [3] [µM] | selectivity ratio [4, 18] | selectivity ratio [10, 18] | also measured |
| --- | --- | --- | --- | --- | --- | --- |
| CC(C)(C)c1ccc(C(=O)Nc2cc(Cl)c(-c3ccccc3)nc2C(=O)O)cc1 | 0.56 | 0.41 | 48.2 | 86.1 | 118 | logD ([5]; read-out: logD): 3.9; solubility kinetic [6]: 6.4 µM (≈ 2.62 µg/mL); remaining at 1 h [7]: 85.1%; remaining at 1 h [8]: 97.1%; Papp [9]: 5.4 ×10⁻⁶ cm/s |
| CC(C)(C)c1ccc(C(=O)Nc2cc(Cl)cnc2C(=O)O)cc1 [listing 1 of 2 here] |  |  |  |  |  | inhibition [11]: inactive; inhibition [12]: inactive; inhibition (Toxoplasma gondii [13]): Active |
| CC(C)(C)c1ccc(C(=O)Nc2ccc(Br)nc2C(=O)O)cc1 | 5.14 | 3.96 | > 50 | > 9.7 | > 12.6 |  |
| COc1ccccc1C(=O)Nc1cc(Cl)cnc1C(=O)O | 3.5 | 4.9 | > 50 | > 14.3 | > 10.2 |  |
| COc1ccc(C(=O)Nc2cc(Cl)cnc2C(=O)O)cc1 | 7.1 | 2.41 | > 50 | > 7 |  | selectivity ratio ([10]; HFF cells, read-out: Selectivity Index): > 20.7 |
| O=C(Nc1cc(Cl)cnc1C(=O)O)c1ccccc1 | 2.42 | 4.47 | > 50 | > 20.7 | > 11.2 |  |
| CC(C)(C)c1ccc(C(=O)Nc2cc(Cl)cnc2C(=O)O)cc1 [listing 2 of 2 here] | 0.24 | 0.35 | 2.5 | 10.4 | 7.1 | logD ([5]; read-out: logD): 2.7; solubility kinetic [6]: 33 µM (≈ 11 µg/mL); Stabilty [7]: 75.4%; remaining at 1 h [8]: 98.4%; Papp [9]: 6.9 ×10⁻⁶ cm/s |
| COc1cccc(C(=O)Nc2cc(Cl)cnc2C(=O)O)c1 | 1.82 | 6.2 | > 50 | > 27.5 | > 8.1 |  |
| Cc1ccc(C(=O)Nc2cc(Cl)cnc2C(=O)O)cc1 | 1.48 | 1.1 | 18.2 | 12.3 | 16.5 |  |
| CC(C)(C)c1ccc(C(=O)Nc2cc(Cl)ncc2C(=O)O)cc1 | > 10 | > 10 | 23.6 |  | > 10 |  |
| CC(C)(C)c1ccc(C(=O)Nc2cc(Cl)cnc2-c2nnn[nH]2)cc1 | 0.8 | 2.45 | 1.2 | 1.5 | 0.5 |  |
| CC(C)(C)c1ccc(C(=O)Nc2cc(Cl)c(-c3ccccc3)cc2C(=O)O)cc1 | 0.46 | 0.99 | > 50 |  |  | logD ([5]; read-out: logD): 5.4; solubility kinetic [6]: 2.7 µM (≈ 1.1 µg/mL); remaining at 1 h [7]: 69.2%; remaining at 1 h [8]: 100% |
| CC(C)(C)c1ccc(C(=O)Nc2cc(Cl)c(Br)nc2C(=O)O)cc1 | 3.85 | 4.09 | > 50 | > 13 | > 12.2 |  |
| CC(C)(C)c1ccc(C(=O)Nc2cccnc2C(=O)O)cc1 | 1.11 | 2.16 | 9 | 8.1 | 4.2 |  |
| CC(C)(C)c1ccc(C(=O)Nc2cc(Cl)cnc2C(=O)[O-])cc1.[Na+] |  |  |  |  |  | EC50 (Toxoplasma gondii [1]; hff-1): 0.32 µM; EC50 (Toxoplasma gondii [2]; hff-1): 0.23 µM; CC50 (HFF): 2.1 µM; selectivity ratio [4]: 6.6; logD [5]: 2.6; solubility kinetic [6]: 164 µM; Stabilty [7]: 100%; Stabilty ([8]; mouse, 1 h): 88.1%; fraction unbound [14]: 0.005; Kp [15]: 0.1; selectivity ratio [10]: 9.1; brain concentration at 2 h [16]: 816 ng/g; plasma concentration at 2 h [17]: 7883 ng/mL |
| COC(=O)c1ncc(Cl)cc1NC(=O)c1ccc(C(C)(C)C)cc1 | 0.43 | 0.57 | > 50 | > 116 | > 87.7 | logD ([5]; read-out: logD): 5.3; solubility kinetic [6]: < 1.6 µM; remaining at 1 h [7]: 2.7%; remaining at 1 h [8]: 24.7% |
| CC(C)(C)c1ccc(C(=O)Nc2cc(Cl)cnc2C(N)=O)cc1 | > 10 | > 10 | > 50 |  | > 50 |  |
| COC(=O)c1cnc(Cl)cc1NC(=O)c1ccc(C(C)(C)C)cc1 | 1.69 | > 10 | > 50 | > 29.6 | > 10 |  |
